Measured values: ChEMBL document CHEMBL3797152, “Minimum structural requirements for cell membrane leakage-mediated anti-MRSA activity of macrocyclic bis(bibenzyl)s” (2016)
Converted amounts (≈) assume the structure as drawn. The source made the active and inactive calls. The calls are words filed in the database; no cut-off is given here.

The compounds below were run on Staphylococcus aureus (assay: Antimicrobial activity against 2-phenoxyphenol/methicillin-resistant Staphylococcus aureus after 18 to 20 hrs by liquid microdilution method).
Assay type: functional

Compound	MIC
Oc1ccc(-c2ccc(CCc3ccccc3)cc2O)c(CCc2ccccc2)c1	8 µg/mL (≈ 20.3 µM)
Oc1ccccc1Oc1ccccc1	> 128 µg/mL
Cc1cc(O)ccc1-c1ccc(CCc2ccccc2)cc1O	16 µg/mL (≈ 52.6 µM)
Oc1ccc2c(c1)CCc1cccc(c1)-c1cccc(c1)CCc1ccc-2c(O)c1	0.5 µg/mL (≈ 1.27 µM)
Oc1ccc(-c2ccccc2O)cc1	> 128 µg/mL
Oc1ccc2c(c1)CCc1ccc(cc1)Oc1cc(ccc1O)CCc1ccc-2c(O)c1 [RICCARDI C]	2 µg/mL (≈ 4.71 µM)
Oc1ccc(CCc2cccc(O)c2)cc1 [LUNULARIN]	> 128 µg/mL

These compounds were tested on Staphylococcus aureus (assay: Antimicrobial activity against methicillin-resistant Staphylococcus aureus OM481 clinical isolate after 18 to 20 hrs by liquid microdilution method).
Assay type: functional

Compound	MIC
Oc1ccc(-c2ccc(CCc3ccccc3)cc2O)c(CCc2ccccc2)c1	8 µg/mL (≈ 20.3 µM)
Oc1ccccc1Oc1ccccc1	8 µg/mL (≈ 43 µM)
Cc1cc(O)ccc1-c1ccc(CCc2ccccc2)cc1O	16 µg/mL (≈ 52.6 µM)
Oc1ccc2c(c1)CCc1cccc(c1)-c1cccc(c1)CCc1ccc-2c(O)c1	0.5 µg/mL (≈ 1.27 µM)
Oc1ccc(-c2ccccc2O)cc1	> 128 µg/mL
Oc1ccc2c(c1)CCc1ccc(cc1)Oc1cc(ccc1O)CCc1ccc-2c(O)c1 [RICCARDI C]	2 µg/mL (≈ 4.71 µM)
Oc1ccc(CCc2cccc(O)c2)cc1 [LUNULARIN]	> 128 µg/mL

Each compound was assayed on Staphylococcus aureus (assay: Bactericidal activity against Staphylococcus aureus N315 cells assessed as reduction of bacterial burden at MIC up to 24 hrs).
Assay type: functional
Summary of the method: (§1)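 S. aureus N315 (MRSA strain) survival assay: compound added at 1× or 4× its MIC, with MIC determined by liquid microdilution. Read-out is the number of viable cells remaining over time after addition.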

Compound	Activity
Oc1ccc(-c2ccc(CCc3ccccc3)cc2O)c(CCc2ccccc2)c1	3 log10CFU/ml

The compounds below were run on Staphylococcus aureus (assay: Increase in cytoplasmic membrane permeability in Staphylococcus aureus N315 cells assessed as efflux of EtBr by fluorescence assay).
Assay type: functional, organism-based
Summary of the method: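 EtBr-loaded S. aureus N315 cells; EtBr release followed as fall in fluorescence (excitation 530 nm, emission 600 nm) after adding test compound.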

Compound	Activity
Oc1ccc(-c2ccc(CCc3ccccc3)cc2O)c(CCc2ccccc2)c1	Active
Cc1cc(O)ccc1-c1ccc(CCc2ccccc2)cc1O	Active

These compounds were tested on Staphylococcus aureus (assay: Bactericidal activity against Staphylococcus aureus N315 cells assessed as reduction of bacterial burden at 4 times MIC up to 24 hrs).
Assay type: functional, organism-based
Summary of the method: as §1

Compound	Activity
Oc1ccc(-c2ccc(CCc3ccccc3)cc2O)c(CCc2ccccc2)c1	Active

What follows are compounds tested on Staphylococcus aureus (assay: Antimicrobial activity against methicillin-resistant Staphylococcus aureus N315 after 18 to 20 hrs by liquid microdilution method).
Assay type: functional

Compound	MIC
Oc1ccc(-c2ccc(CCc3ccccc3)cc2O)c(CCc2ccccc2)c1	8 µg/mL (≈ 20.3 µM)
Oc1ccccc1Oc1ccccc1	8 µg/mL (≈ 43 µM)
Cc1cc(O)ccc1-c1ccc(CCc2ccccc2)cc1O	16 µg/mL (≈ 52.6 µM)
Oc1ccc2c(c1)CCc1cccc(c1)-c1cccc(c1)CCc1ccc-2c(O)c1	0.5 µg/mL (≈ 1.27 µM)
Oc1ccc(-c2ccccc2O)cc1	> 128 µg/mL
Oc1ccc2c(c1)CCc1ccc(cc1)Oc1cc(ccc1O)CCc1ccc-2c(O)c1 [RICCARDI C]	2 µg/mL (≈ 4.71 µM)
Oc1ccc(CCc2cccc(O)c2)cc1 [LUNULARIN]	> 128 µg/mL

These compounds were tested on Staphylococcus aureus (assay: Effect on membrane permeability assessed as increase in intracellular sodium levels in Staphylococcus aureus N315 cells by ICP-OES analysis).
Assay type: functional, organism-based

Compound	Activity
Oc1ccc(-c2ccc(CCc3ccccc3)cc2O)c(CCc2ccccc2)c1	Active

The compounds below were run on Staphylococcus aureus (assay: Effect on membrane permeability assessed as decrease in intracellular potassium levels in Staphylococcus aureus N315 cells by ICP-OES analysis).
Assay type: functional, organism-based

Compound	Activity
Oc1ccc(-c2ccc(CCc3ccccc3)cc2O)c(CCc2ccccc2)c1	Active

These compounds were tested on Staphylococcus aureus (assay: Increase in cytoplasmic membrane permeability in Staphylococcus aureus N315 cells assessed as influx of EtBr by fluorescence assay).
Assay type: functional, organism-based
Summary of the method: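 Energized S. aureus N315 cells; EtBr uptake followed as rise in fluorescence (excitation 530 nm, emission 600 nm) immediately after adding test compound.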

Compound	Activity
Oc1ccc(-c2ccc(CCc3ccccc3)cc2O)c(CCc2ccccc2)c1	Active
Cc1cc(O)ccc1-c1ccc(CCc2ccccc2)cc1O	Active
